Source: PubChem
CHT allo act = CHT positive allosteric modulators, primary screen, cell-based, membrane potential dye, choline EC20 | High affinity choline transporter 1 (Homo sapiens), Q9GZV3 | CHT-expressing cells; stronger effect = higher value; LV-AA mutant CHT in HEK293 cells | B-score at 10 µM | hit rate 0.49% among 310,000;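 active = initial fluorescence not abnormally high and integrated response B-score, plate-corrected, over 3 SD above library mean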
proCasp3 act = activators of human procaspase-3 D3A mutant, primary screen, biochemical, absorbance, PC-3 D3A mutant, single concentration; recombinant procaspase-3 D3A, Ac-DEVD-pNA absorbance 405 nm; hit rate 0.11% among 330,000; activation, % at 8.5 µM; AID 463141, 2010;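 active = activation above the mean of all tested compounds plus 3 SD, cut at about 21% in these data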
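assay system = Procaspase-3 D3A mutant | signal = absorbance at 405 nm, 0 and 120 min | times = 1 h preincubation plus 2 h reaction at 25 °C | repeats = single replicate | read-out = % activation between DMSO and enzyme-spiked controls | medium = Zinc-free HEPES saline buffer with Triton X-100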
proCasp7 act = procaspase-7 activators, primary screen, counter-screen for procaspase-3 activator project, biochemical, absorbance, HTS, human. recombinant procaspase-7, Ac-DEVD-pNA absorbance 405 nm; D23A/D198A/D206A triple mutant, cannot self-cleave; scale: DMSO 0, 5 µM enzyme 100. activation, % at 8.5 µM. hit rate 0.093% among 330,000. AID 463210, 2010;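 active = percent activation above the screen-wide mean plus 3 SD, cut at about 25% in these data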
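Test system: Procaspase-7 triple mutant (PC-7 D3A). Also added: Ac-DEVD-pNA substrate, 400 µM as added. Schedule: 1 h enzyme–compound preincubation and 2 h substrate reaction, both 25 °C. Signal: p-Nitroaniline absorbance at 405 nm, read at 0 and 120 min. Control set: low DMSO alone, high DMSO plus 5 µM PC-7.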
CHT inh = inhibitors of human choline transporter CHT | High affinity choline transporter 1 (Homo sapiens), Q9GZV3 | hit rate 0.86% among 310,000 | AID 488975, 2010 | B-score at 10 µM | CHT-expressing cells, membrane potential dye, choline response; stronger effect = lower value;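 active = B-score over 3 SD under the library average, and starting fluorescence ratio not unusually high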;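 note: choline stimulus applied at its EC90 after an EC20 pre-addition; B-score computed on integrated fluorescence ratio after choline addition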
CHT block conf = CHT inhibitors, confirmation, cell-based, membrane potential dye, duplicate; shares compounds with CHT inh; CHT-expressing cells, choline membrane potential dye; LV-to-AA substituted CHT, HEK293 cells; CHT activity remaining % of control (stronger effect = lower value), % at 10 µM; hit rate 70% among 2,400; AID 493221, 2011;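 active = choline transporter activity left, mean of duplicates at 10 µM, below buffer-only control mean minus 3 SD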;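 note: depolarization triggered by choline at its EC90 following an EC20 pre-addition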
HEK293 MPD ctr = membrane potential effects in parental HEK293, counter-screen for CHT inhibitor project, cell-based, membrane potential dye; shares compounds with CHT inh; choline response; active = decrease or increase beyond buffer ±3SD; membrane potential ratio readout (active if shifted either direction beyond buffer ±3SD; no single direction) at 10 µM; hit rate 4% among 2,400;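 note: parental cells lack the transporter so any hit is non-specific; ratio is peak minus trough fluorescence over baseline after EC90 choline challenge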
Large screens that a line does not name were inactive (follow-up assays come after a bar, where shown). Most compounds without a hit are left out; they make up all but 1.3% or so of the library.

CC(c1ccco1)N(C(=O)c1ccccc1NS(=O)(=O)c1ccc(Cl)c([N+](=O)[O-])c1)c1ccccn1 (stereo not given)	CHT inh -7.79 | CHT block conf 66.4% | HEK293 MPD ctr inactive
CCCn1c(CN2CCN(C(C)=O)CC2)nc2cc(S(=O)(=O)N(C)C)ccc21	none
COc1cccc(NC(=O)CN2C(=O)COc3ccc(S(=O)(=O)N4CCCCCC4)cc32)c1	none
CCOc1cc2[nH]c(=S)n(C(C)C)c(=O)c2cc1OCC	CHT inh -8.8 | CHT block conf 52% | HEK293 MPD ctr inactive
C=CCc1ccc(O)c(-c2cc(CC=C)ccc2O)c1	CHT inh -9.9 | CHT block conf 36% | HEK293 MPD ctr inactive
COc1ccc(-n2c(Cc3ccccc3)nnc2SCc2ccc([N+](=O)[O-])cc2)cc1	none
Cc1ccc2c(c1)c(CC(=O)Nc1ccc(C)c(F)c1)c(C(=O)O)n2C	CHT inh -5.4 | CHT block conf 63% | HEK293 MPD ctr inactive
CC1CCCCN1CCNC(=O)Cn1nc(-c2ccccc2)ccc1=O (stereo not given)	none
CCN1C(=O)Cc2cc(S(=O)(=O)NCCc3ccccc3)ccc21	none
O=C(O)CC1SC(=O)N(CC(=O)c2ccccc2)C1=O (stereo not given)	none
COc1ccc(-c2cc(C(F)(F)F)c3c(=O)n(-c4ccccc4)[nH]c3n2)cc1	CHT inh -6.03 | CHT block conf 65.9% | HEK293 MPD ctr 2.28
COc1cc2oc(=O)ccc2cc1[C@H](O)[C@@H](O)C(C)(C)O	none (no result: CHT allo act, CHT inh)
COC(=O)C1CCCCN1C(=O)c1cc(COc2cccc3cnccc23)on1 (stereo not given)	none
Oc1c(/C=N/c2ccccn2)sc2ccccc12	CHT inh -8.2 | CHT block conf inactive | HEK293 MPD ctr inactive
COc1ccc(-n2c(=S)[nH]c3cc(C(=O)NCCCN4CCOCC4)ccc3c2=O)cc1	CHT inh -5.2 | CHT block conf 47% | HEK293 MPD ctr inactive
Cc1ccc(-c2csc3ncn(CC#N)c(=O)c23)cc1C	none
CN(C)c1ccc(C2/C(=C(/O)c3ccccc3)C(=O)C(=O)N2CCCC(=O)O)cc1 (stereo not given)	CHT inh -6.6 | CHT block conf inactive | HEK293 MPD ctr inactive
O=C(O)CSc1cc(C(=O)c2ccccc2O)cn2c(=O)c3c(-c4ccccc4)csc3nc12	CHT inh -7 | CHT block conf 30% | HEK293 MPD ctr inactive
Cn1c2ccc(F)cc2c2ncn(CCN3CCOCC3)c(=O)c21	none
COc1ccccc1-c1coc2c(CN3CCCC(C)C3)c(O)ccc2c1=O (stereo not given)	none
COc1ccccc1/C=C(\NC(=O)c1ccccc1)C(=O)NCc1ccco1	none
COc1cccc(NC(=O)COC(=O)/C=C/c2ccc(Cl)cc2Cl)c1	none
CC(C)(C)Nc1nc(Cl)nc(N(C#N)CN2C(=O)c3ccccc3S2(=O)=O)n1	CHT inh -5.64 | CHT block conf 57.2% | HEK293 MPD ctr inactive
O=C(CN1CC[n+]2c(-c3cccs3)csc21)c1ccc(-c2ccccc2)cc1	none
S=C(NCc1ccccn1)Nc1ccc(Br)cc1Cl	CHT inh -6.4 | CHT block conf 38% | HEK293 MPD ctr inactive
COc1ccc(C(=O)NC(=S)NNC(=O)[C@H]2C[C@@H]2c2ccccc2)cc1OC	none
C=Cn1cc[n+](CC(=O)c2ccc(Cl)cc2)c1	CHT inh -6.7 | CHT block conf 48% | HEK293 MPD ctr inactive
